The compounds below were run on Colon 26 (assay: Effective concentration required to give 50% cell kill with 4 J/cm**2 of light.(Dark and light induced toxicity towards murine colon carcinoma cell line(COLO-26 cells))). Conditions: Mus musculus, Colon 26, light or radiation study.
Format: functional, cell-based
How it was run: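 Colo-26 mouse colon carcinoma cells grown in RPMI 1640 with 10% fetal calf serum at 37 °C, 5% CO2, plated at 5×10^3 cells/well the evening before. Cells were PBS-washed, then kept 24 h at 37 °C in the dark with graded sensitizer in HBSS, washed, and irradiated in PBS with filtered 590–800 nm light (methods state 570–800 nm) to 4 J cm-2. Dark controls were not irradiated. After 24 h in growth medium, MTT survival was read, and EC50 was taken from surviving fraction vs concentration.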

SMILES | EC50 [nM]
O=C(O)COc1ccc(-c2c3nc(c(-c4ccc(F)cc4)c4ccc(s4)c(-c4ccc(F)cc4)c4nc(c(-c5ccc(OCC(=O)O)cc5)c5ccc2s5)C=C4)C=C3)cc1 | 430
O=S(=O)(O)c1ccc(-c2c3nc(c(-c4ccc(F)cc4)c4ccc([se]4)c(-c4ccc(F)cc4)c4nc(c(-c5ccc(S(=O)(=O)O)cc5)c5ccc2[se]5)C=C4)C=C3)cc1 | 7900
Cc1ccc(-c2c3nc(c(-c4ccc(S(=O)(=O)O)cc4)c4ccc(s4)c(-c4ccc(S(=O)(=O)O)cc4)c4nc(c(-c5ccc(C)cc5S(=O)(=O)O)c5ccc2s5)C=C4)C=C3)c(S(=O)(=O)O)c1 | 12000
O=S(=O)(O)c1ccc(-c2c3nc(c(-c4ccc(S(=O)(=O)O)cc4)c4ccc(s4)c(-c4ccc(S(=O)(=O)O)cc4)c4nc(c(-c5ccc(S(=O)(=O)O)cc5)c5ccc2s5)C=C4)C=C3)cc1 | 30000
O=C(O)COc1ccc(-c2c3nc(c(-c4ccccc4)c4ccc(s4)c(-c4ccccc4)c4nc(c(-c5ccc(OCC(=O)O)cc5)c5ccc2s5)C=C4)C=C3)cc1 | 150
CN(C)c1ccc(-c2c3nc(c(-c4ccc(S(=O)(=O)O)cc4)c4ccc(s4)c(-c4ccc(S(=O)(=O)O)cc4)c4nc(c(-c5ccc(N(C)C)cc5)c5ccc2s5)C=C4)C=C3)cc1 | 640
O=S(=O)(O)c1ccc(-c2c3nc(c(-c4ccc(S(=O)(=O)O)cc4)c4ccc([nH]4)c(-c4ccc(S(=O)(=O)O)cc4)c4ccc(s4)c(-c4ccc(S(=O)(=O)O)cc4)c4nc2C=C4)C=C3)cc1 | > 100000
O=S(=O)(O)c1ccc(-c2c3nc(c(-c4ccc(C(F)(F)F)cc4)c4ccc(s4)c(-c4ccc(C(F)(F)F)cc4)c4nc(c(-c5ccc(S(=O)(=O)O)cc5)c5ccc2s5)C=C4)C=C3)cc1 | > 100000
O=S(=O)(O)c1ccc(-c2c3nc(c(-c4ccc(F)cc4)c4ccc(s4)c(-c4ccc(F)cc4)c4nc(c(-c5ccc(S(=O)(=O)O)cc5)c5ccc2[se]5)C=C4)C=C3)cc1 | 2100
O=S(=O)(O)c1ccc(-c2c3nc(c(-c4ccc(F)cc4)c4ccc(s4)c(-c4ccc(F)cc4)c4nc(c(-c5ccc(S(=O)(=O)O)cc5)c5ccc2[nH]5)C=C4)C=C3)cc1 | 2100
O=S(=O)(O)c1ccc(-c2c3nc(c(-c4ccc(F)cc4)c4ccc(s4)c(-c4ccc(F)cc4)c4nc(c(-c5ccc(S(=O)(=O)O)cc5)c5ccc2s5)C=C4)C=C3)cc1 | 1600
O=S(=O)(O)c1ccc(-c2c3nc(c(-c4ccc(S(=O)(=O)O)cc4)c4ccc([nH]4)c(-c4ccc(S(=O)(=O)O)cc4)c4ccc([nH]4)c(-c4ccc(S(=O)(=O)O)cc4)c4nc2C=C4)C=C3)cc1 | 125000
O=S(=O)(O)c1ccc(-c2c3nc(c(-c4ccc(F)cc4)c4ccc([se]4)c(-c4ccc(F)cc4)c4nc(c(-c5ccc(S(=O)(=O)O)cc5)c5ccc2s5)C=C4)C=C3)cc1 | 1200
O=S(=O)(O)c1ccc(-c2c3nc(c(-c4ccc(S(=O)(=O)O)cc4)c4ccc([se]4)c(-c4ccc(S(=O)(=O)O)cc4)c4nc(c(-c5ccc(S(=O)(=O)O)cc5)c5ccc2[se]5)C=C4)C=C3)cc1 | > 100000

Source: ChEMBL document CHEMBL1135810, “Water-soluble, core-modified porphyrins as novel, longer-wavelength-absorbing sensitizers for photodynamic therapy. II. Effects of core heteroatoms and meso-substituents on biological activity” (J Med Chem, 2002)
